The full list was thinned out, with hits kept by preference.
CHOP inh: inhibitors of CHOP promoter induction, primary screen, cell-based, unfolded protein response, luciferase reporter; 220,000 tested, 3.8% active; CHO-K1 CHOP-promoter luciferase, tunicamycin-induced, 15-18 h; inhibition, % at 10 µM;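 active = compounds that reduced the stress-induced luciferase reporter signal by more than about 70% of percent inhibition, limit read from the data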
UPR XBP1 act: activators of adaptive XBP1 UPR arm, primary screen, cell-based, CHO-XBP1 luciferase reporter, luminescence, uHTS. AID 463104, 2010. 330,000 tested, 0.33% active. activation, % at 20 µM. IRE1-XBP1 UPR activation; percent of tunicamycin response, DMSO as zero;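 active = versus positive control, 20 µM dose yields 30% or more activation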
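Material: IRE1-XBP1 luciferase reporter CHO line / Quantity: one thousand reporter cells per well / Buffer or medium: F12 with 10% serum / Compound: 20 µM single concentration, DMSO 1% / Times: 6 h treatment, 37 °C / Detection: Steady-Glo luciferase glow luminescence, 10 min after reagent addition / Benchmarks: tunicamycin high, DMSO low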
A1 inh: caspase 3/7 activation in MEF A1-2A-BIM cells, primary screen, A1 inhibitor project, cell-based, luminescence, HTS; Caspase-Glo 3/7 luminescence, 3 h; percent of clofoctol response, vehicle zero; caspase activation, % (concentration not given with the values); 330,000 tested, 0.066% active;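 active = over half of replicate activation scores above 10%, or exactly half above 10 with the replicate mean above 10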
CHOP UPR activ: activators of apoptotic CHOP UPR arm, primary screen, cell-based, CHO-CHOP luciferase reporter, luminescence, uHTS; activation, % at 10 µM; 330,000 tested, 0.34% active; UPR activation; percent of tunicamycin response over DMSO baseline;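 active = at 10 µM dose, activation of 40% or more, normalized to positive control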
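Assay system: CHO-CHOP cells, stable luciferase reporter of PERK-eIF2a-CHOP signalling / Buffer or medium: F12 plus 10% serum / Compound dosing: one dose, 10 µM in 0.5% DMSO / Times: 6 h compound treatment, 37 °C / Technique: luciferase luminescence / Read-out: % reporter activation, DMSO baseline versus tunicamycin full activation / Benchmarks: tunicamycin and DMSO controls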
Each line names hits and unclear results; the compound was inactive in the other large screens.

CCOC(=O)c1cc2c(ccn2C)n1Cc1cc(C)ccc1C	CHOP inh 90
C/C(=N/Nc1ccc([N+](=O)[O-])cc1)c1ccc(C)cc1C	CHOP inh 94
O=C(Nc1ccc(Cl)cc1Cl)NC1CCN(S(=O)(=O)c2ccc(F)cc2)CC1	CHOP inh 81
CN1C(=O)/C(=C/c2cccc(Cl)c2)Sc2ccc(C(=O)N3CCCC3)cc21	none (no result: CHOP inh)
COC(=O)[C@@]1(C)[C@H]2C(=O)N(C)C(=O)[C@H]2[C@H]2CN(C)C(=NC3CCCCC3)N21	none (no result: CHOP inh, A1 inh)
OC(CN1c2ccccc2Sc2ccccc21)Cn1nnc2ccccc21 (stereo not drawn)	none
CCOC(=O)c1[nH]c2cc3c(cc2c1NC(=O)CN1CC(C)CC(C)C1)OCO3 (stereo not drawn)	CHOP inh 79
CCc1cccc2c(C(=O)COC(=O)c3ccc(O)cc3)c[nH]c12	CHOP inh 87
O=C(Nc1cc(Cl)cc(Cl)c1)Nc1cnccn1	none (no result: CHOP inh)
Cc1ccc(S(=O)(=O)N2CCCCC2CCNC(=O)C(=O)Nc2ccccc2F)cc1 (stereo not drawn)	none (no result: CHOP inh)
CCOc1cc(C(=O)O/N=C(\N)c2ccc([N+](=O)[O-])cc2)cc(OCC)c1OCC	CHOP inh 79
N#C/C(=C\c1ccc(O)c(O)c1)C(=O)N1CCc2ccccc21	CHOP UPR activ 175 (no result: CHOP inh)
CCc1ccc(OCC(=O)NC(=S)Nc2ccc(C(=O)O)cc2)cc1	none
CC(C)(C)N(Cc1ccccc1)C(=O)COC(=O)CCN1C(=O)C2CC=CCC2C1=O (stereo not drawn)	none (no result: CHOP inh, A1 inh)
N#Cc1ccc(-c2nc3cc(Cl)ccc3c(=O)n2O)cc1	none (no result: CHOP inh)
CCOc1ccc(-c2csc(/C(C#N)=C\c3ccc(O)c([N+](=O)[O-])c3)n2)cc1	CHOP inh 94
CC1C/C(=C\c2cccnc2)C(=O)/C(=C/c2cccnc2)C1 (stereo not drawn)	CHOP inh 102 (no result: UPR XBP1 act, CHOP UPR activ)
COc1ccc(-c2ccc(-c3noc(-c4ccccc4)n3)c(OC)n2)cc1	none
Cc1sc2nc(CSc3ccccc3)nc(N3CCOCC3)c2c1C	CHOP inh 72
C[C@H]1CN([C@@H](C)CO)C(=O)c2cccc(NC(=O)c3nc4ccccc4s3)c2O[C@H]1CN(C)C(=O)Nc1ccc(F)cc1	none (no result: CHOP inh)
COc1ccc(OC)c(C(=O)NC(CC(N)=O)c2ccc(NC(C)C)c([N+](=O)[O-])c2)c1 (stereo not drawn)	none (no result: CHOP inh)
Cc1ccc(S(=O)(=O)NC2CC(C)(C)N(O)C(C)(C)C2)cc1	none (no result: CHOP inh)
CCC(=O)Nc1ccccc1-c1nnn(CC(=O)N2c3ccccc3CC2C)n1 (stereo not drawn)	CHOP inh 76, A1 inh inconclusive
COC1c2ccccc2C(=O)N1Cc1ccc(F)cc1 (stereo not drawn)	none (no result: CHOP inh)
O=C(NCc1ccc2c(c1)OCO2)c1ccc(CS(=O)(=O)c2ccc(Br)cc2)o1	CHOP inh 74
Cc1cc(C)c2nc(SCc3ccc([N+](=O)[O-])cc3)nc(C)c2c1	none
O=C(Nc1cccc([N+](=O)[O-])c1)Nc1cccc([N+](=O)[O-])c1	CHOP inh 84.2
O=C(Nc1csc([N+](=O)[O-])c1)Nc1c(Cl)cccc1Cl	none
CSC[C@@H]1NC(=S)N(c2ccc(C)cc2)C1=O	A1 inh 23
O=C(NCC(c1ccco1)N1CCN(c2ccccc2F)CC1)c1ccco1 (stereo not drawn)	none (no result: CHOP inh)
CCN(CC)c1ccc(NC(=O)Cn2cc3c(n2)CCC(C)C3)c(C)c1 (stereo not drawn)	CHOP inh 78.9
O=C(/C=C/c1ccccc1)NC(NC(=S)Nc1cccc(O)c1)C(Cl)(Cl)Cl (stereo not drawn)	none
CCOc1ccc2nc(NC(=O)CSc3nc4cccnc4n3C)sc2c1	CHOP inh 77
O=C(NC(=S)N1CCCCC1CO)c1cccs1 (stereo not drawn)	none (no result: CHOP inh)
CC1(NC(=O)Cc2csc(-c3cccc(Cl)c3)n2)CCS(=O)(=O)C1 (stereo not drawn)	none (no result: CHOP inh)
O=C1/C(=C\c2ccc(O)cc2)SC(=S)N1c1cccnc1	CHOP inh 78.4
CC(C)C(NC(=O)C(C)N1C(=O)c2ccccc2C1=O)c1ccccc1 (stereo not drawn)	none (no result: CHOP inh)
CCc1ccc(Nc2nc(N)nc(CSc3nc4ccccc4s3)n2)cc1	CHOP inh 72.9
CCc1ccc(NC2=NCC(c3ccccc3)S2)cc1 (stereo not drawn)	none
Cc1ccc(O)c(CP(=O)(c2ccccc2)c2ccccc2)c1	none

Source: PubChem
